# Hits are enriched below; roughly 0.99% of the tested compounds scored in any of these assays.
# ABCB1 inh: human ABCB1 inhibition, ABCG2 as counter-screen; P08183; inhibition, % at 6.6 µM; AID 1326; 190,000 tested, 0.067% active; CCRF-Adr cells, JC-1 efflux, flow cytometry; in the data active = inhibition above about 40%;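 note: 0% = vehicle and 100% = reference inhibitor; higher value means more JC-1 retained so stronger ABCB1 efflux block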
# Tn7 DDE FP: DD(E)-Tn7 binding inhibition, primary FP screen; P02675; 370,000 tested, 0.13% active; FP displacement of FITC-Tn7 peptide from fibrin DD(E); 0% = median of compound wells per plate; inhibition, % at 8.3 µM;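 active = inhibition above the mean of compounds falling within the control limits plus 3 SD of them, cut at about 14% in these data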;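 note: 0% = plate median of compound wells and 100% = 10 µM Aha-Tn7 peptide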
#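 Test system: human clot-derived fibrin DD(E) complex / Quantity: 2 µM final DD(E) protein / Incubation: 10 min plus 3 h, room temperature / Measured by: fluorescence polarization / Benchmarks: high control of 10 µM Aha-Tn7 peptide / Replicates: singlicate testing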
# Tn6 DDE FP: inhibitors of Tn6 peptide binding to human fibrin DD(E); Fibrin DD(E) TRITC-Tn6 fluorescence polarization displacement; P02675; 370,000 tested, 0.21% active; inhibition, % at 8.3 µM;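 active = inhibition above a per-campaign cutoff: mean of compounds within control limits plus 3 SD, cut at about 15% in these data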;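 note: 0% = median of all compound wells on the plate and 100% = blocking peptide control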
# ABCG2 inh: human ABCG2 inhibition, ABCB1 as counter-screen; Q9UNQ0; IgMXP3 cells, JC-1 efflux, flow cytometry; inhibition, % at 6.6 µM; 190,000 tested, 0.1% active;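 active = inhibition above 80%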;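 note: 0% = DMSO and 100% = nicardipine control wells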
# Target sequence (Q9UNQ0 whole entry, looked up): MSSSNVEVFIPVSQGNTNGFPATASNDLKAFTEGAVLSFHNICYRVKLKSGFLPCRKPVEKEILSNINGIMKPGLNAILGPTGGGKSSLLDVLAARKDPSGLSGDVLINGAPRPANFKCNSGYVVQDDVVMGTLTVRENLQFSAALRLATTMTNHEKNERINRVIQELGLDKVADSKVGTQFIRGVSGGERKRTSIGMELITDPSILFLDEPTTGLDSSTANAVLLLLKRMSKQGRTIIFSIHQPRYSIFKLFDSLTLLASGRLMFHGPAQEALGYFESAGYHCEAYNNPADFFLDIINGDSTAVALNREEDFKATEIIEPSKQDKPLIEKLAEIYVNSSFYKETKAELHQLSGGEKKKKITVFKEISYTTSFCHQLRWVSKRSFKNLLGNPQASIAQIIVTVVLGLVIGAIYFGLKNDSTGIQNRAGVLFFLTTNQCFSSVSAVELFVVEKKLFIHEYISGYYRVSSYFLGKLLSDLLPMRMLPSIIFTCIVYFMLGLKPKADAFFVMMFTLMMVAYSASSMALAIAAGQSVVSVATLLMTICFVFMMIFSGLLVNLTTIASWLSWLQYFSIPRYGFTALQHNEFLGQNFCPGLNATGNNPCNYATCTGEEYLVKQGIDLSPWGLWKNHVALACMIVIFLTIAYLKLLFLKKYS
#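 material = IgMXP3 (ABCG2) plus far-red-tagged CCRF-Adr (ABCB1) cells | amount = 3 million cells/mL, equal mix of both lines | also added = JC-1 transporter substrate | dosing = one concentration, 6.6 µM final | schedule = 10 min at 25 °C | measured by = flow cytometric JC-1 green MFI at 530 nm | read-out basis = percent efflux inhibition, scaled nicardipine 100% to DMSO 0%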
# GRK2 inh: inhibitors of human GRK2 displacing RNA aptamer; P25098; bead flow cytometry, FAM-aptamer displacement from GRK2; inhibition of aptamer binding, % at 10 µM; 330,000 tested, 0.59% active; AID 488847;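 active = inhibition of aptamer binding above 40%, roughly 3 SD of noise, on plates passing a quality check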;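 note: median bead fluorescence of bound FAM aptamer so fluorescent compounds give negative values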
# Ins promoter up: MIN6 insulin promoter up-regulation; MIN6 insulin promoter-GFP reporter, high-content imaging; active compounds read high; z-score at 5 µM; 190,000 tested, 0.3% active; AID 1625;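 active = z-score above 3 at 5 µM with at least 500 cells counted in the well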
# The depositor's hits bear a star; · = no result shown; + = active, no number.
SMILES,ABCB1 inh,Tn7 DDE FP,Tn6 DDE FP,ABCG2 inh,GRK2 inh,Ins promoter up
Cc1ccccc1SCc1noc(C(=O)NC(C)C)c1C(=O)O,0,8,-1,1,0,3*
CCOC(=O)COc1ccc(C(=O)NC2CCCCC2)cc1,1,·,·,7,9,4.2*
CCCNC(=O)c1cc(C2CCCCN2C(=O)c2ccc(C(C)C)cc2)on1 (centres undefined),·,5,-7,·,·,·
COCCNC(=S)N/N=C(\C)c1ccc2cc(OC)ccc2c1,-1,2,-4,18,0,3.4*
COc1ccc(NC(=O)CSc2nnc(-c3cccs3)n2C)cc1OC,0,-4,-3,0,0,3.5*
C#CCN1CC(COCCCC)Oc2cccc(Oc3ccc(C(C)(C)C)c(C)c3)c2S1(=O)=O (centres undefined),·,-5,-5,·,·,·
C[C@H]1[C@H](c2ccccc2)Oc2cccc(N3CCCC3)c2S(=O)(=O)N1Cc1cccc(F)c1,·,0,-2,·,·,·
O=C(CSc1nc(O)c(-c2ccccc2)c(=O)[nH]1)N1CCOCC1,0,4,7,0,0,-0.36
CCOC(=O)CC1C(=O)NCCN1c1nc2c(C)cccn2c(=O)c1/C=C1\SC(=S)N(CC(C)C)C1=O (centres undefined),·,·,·,·,·,17*
CCNC(=O)C1(C)CCN(C(=O)c2ccc(C#N)cc2)C1 (centres undefined),·,-5,0,·,·,·
O=C(C1=NN(c2ccccc2)C2C(=O)N(c3cccc(Cl)c3)C(=O)C12)c1ccccc1 (centres undefined),0,8,-8,-7,2,3.2*
O=C(O)Cc1ccc(NC(=O)C2CC=CCC2C(=O)O)cc1 (centres undefined),0,·,·,3,44*,0.28
CCOC(=O)CC[C@H]1CC[C@]2(CCCN(C3CCCCC3)C2)O1,·,-3,1,·,·,·
O=S(=O)(CC1NCCc2ccccc21)NCc1ccccc1 (centres undefined),·,-6,2,·,·,·
O=C(CSc1nc2ccccc2c(=O)n1-c1ccc(F)cc1)Nc1cc(S(=O)(=O)N2CCOCC2)ccc1Cl,1,0,-7,1,53*,-0.18
C[C@H]1CCCN1c1cccc2c1S(=O)(=O)N(C1CC1)CCCO2,·,-1,7,·,·,·
C=CCN(C(=O)[C@@H](CCCC)[C@@H](O)c1ccc(C(C)=O)cc1)c1ccccc1,·,2,1,·,·,·
COc1cc2c(cc1OC)C(C)=NCC2,0,5,19*,-1,0,0.58
CCOC(=O)c1ccc2c(c1)C1C=CCC1C(C(=O)O)N2 (centres undefined),0,·,·,-1,88*,0.95
CS(=O)(=O)ON=C1CCN(S(=O)(=O)c2ccccc2)CC1,0,-7,9,0,1,3.5*
Cc1ccc(-n2c(O)c(/C=N/NC(=O)C3COc4ccccc4O3)c3ccccc3c2=O)cc1 (centres undefined),0,3,4,2,0,3.1*
C[C@@H]1ON(C)[C@H]2C[C@H]3c4cc(-c5cc6ccccc6o5)ccc4CCN3C[C@@H]12,·,3,-1,·,·,·
COc1ccc2c(C)cc(SCC(=O)Nc3nsc(-c4ccc(C)cc4)n3)nc2c1,1,1,7,6,45*,0.58
CCN1CCc2c(sc(N)c2C#N)C1,0,6,3,-1,63*,-0.05
O=C(Cc1nc(-c2ccc([N+](=O)[O-])cc2)cs1)Nc1ccccc1,0,-2,-6,1,2,8.6*
SMILES,ABCB1 inh,Tn7 DDE FP,Tn6 DDE FP,ABCG2 inh,GRK2 inh,Ins promoter up
N#Cc1c(SCC(=O)Nc2nncs2)sc2c(O)cc(=O)[nH]c12,·,-3,-17,·,41*,·
COc1ccc(C2C(C(=O)Nc3ccc(Cl)cc3)CCC(=O)N2c2ccc(OC)cc2)cc1 (centres undefined),·,-2,-1,·,·,·
COc1[nH]c(/N=C/c2ccccc2)c(C#N)c1C#N,0,6,38*,0,0,-0.31
Cn1cc(/C=C2\SC(=O)NC2=S)c2ccccc21,-2,16*,-1,-12,2,0.53
Cc1cccc2sc(NNC(=O)c3ccc4c(c3)OCCO4)nc12,0,-1,2,-1,3,3.4*
O=C(CCCOc1ccc(Cl)cc1)N1CCCCC1,0,8,-5,-2,0,0.8
O=c1ccnc(Nc2ccc3c(c2)OCCO3)[nH]1,0,-1,0,1,0,3.7*
O=C(Nc1ccc(Br)cc1)N1CCCC(O)C1 (centres undefined),0,-6,-9,3,56*,-0.66
COc1cccc(Cn2c(C(C)n3c(C)nc4ccccc43)nc3ccccc32)c1 (centres undefined),·,1,2,·,·,·
Cc1cc(C)cc(NC(=O)NN2C(C)CCCC2C)c1 (centres undefined),1,-5,-4,11,100*,-0.55
O=C(CCn1c(=O)oc2ccccc21)N1CCCCCC1,1,5,0,15,0,0.16
CC(=O)Nc1sc(N/N=C\c2cccc(Cl)c2)nc1-c1cccs1,0,3,-6,2,0,0.16
COc1ccc(CN(C)C(=O)c2ccc(NC(=O)CC3SC(N4CCCC4)=NC3=O)cc2)c(OC)c1OC (centres undefined),·,-2,-2,·,0,·
O=Cc1coc2c(ccc3ccccc32)c1=O,·,·,·,·,80*,·
COc1cc(OC)cc(C(=O)OCC(=O)NCCCc2ccccc2)c1,·,0,-3,·,0,·
CCOC(=O)N1CCC(NC(=O)c2cc(C(=O)Nc3ccc(OC)c(OC)c3)ccc2CO)CC1,1,2,3,1,0,3.4*
O=C(Nc1ccccc1C(F)(F)F)OCCN1C(=O)CCC12CCC(c1ccccc1)CC2 (centres undefined),·,10,-1,·,·,·
COC(=O)[C@H](CC(C)C)N1Cc2nnn(Cc3ccccc3)c2-c2cc(F)ccc2S1(=O)=O,·,-4,1,·,·,·
c1ccc(-c2ccc(-c3nccc4ccccc34)[nH]2)cc1,·,·,·,·,·,4.4*
Cc1ccccc1C(=O)N1CCC(C(=O)NC2CCCCCC2)CC1,·,-5,-1,·,3,·
C=CCN(CC#Cc1cccnc1)Cc1ccc(OC)cc1OC,·,-3,-3,·,·,·
COc1ccc(CNS(=O)(=O)c2ccc3c(c2)C(C)(C)C(=O)N3C)cc1,·,-5,9,·,2,·
COc1ccc(F)cc1-c1cc(NC(C)=O)c2ncc(-c3cccc(C(F)(F)F)c3)n2c1,·,-8,-2,·,·,·
CC1=C2NC(N)=[N+](Cc3ccccc3)CC2n2c(=O)n(-c3ccccc3)c(=O)n2C1 (centres undefined),·,6,-3,·,·,·
C=Cc1ccc(C(=O)Nc2nnc(-c3cccnc3)s2)cc1,·,1,6,·,·,·
Cn1ncc2c(NCc3cccc(C(F)(F)F)c3)c(C(=O)O)cnc21,0,3,2,1,55*,0.4
